Measurements gathered from unrelated publications.
Protocols differ between the studies behind these lines.
Target: Ephrin type-B receptor 3 (EPHB3, Homo sapiens, UniProt P54753)
Sequence (P54753 34-998, as in one of the studies): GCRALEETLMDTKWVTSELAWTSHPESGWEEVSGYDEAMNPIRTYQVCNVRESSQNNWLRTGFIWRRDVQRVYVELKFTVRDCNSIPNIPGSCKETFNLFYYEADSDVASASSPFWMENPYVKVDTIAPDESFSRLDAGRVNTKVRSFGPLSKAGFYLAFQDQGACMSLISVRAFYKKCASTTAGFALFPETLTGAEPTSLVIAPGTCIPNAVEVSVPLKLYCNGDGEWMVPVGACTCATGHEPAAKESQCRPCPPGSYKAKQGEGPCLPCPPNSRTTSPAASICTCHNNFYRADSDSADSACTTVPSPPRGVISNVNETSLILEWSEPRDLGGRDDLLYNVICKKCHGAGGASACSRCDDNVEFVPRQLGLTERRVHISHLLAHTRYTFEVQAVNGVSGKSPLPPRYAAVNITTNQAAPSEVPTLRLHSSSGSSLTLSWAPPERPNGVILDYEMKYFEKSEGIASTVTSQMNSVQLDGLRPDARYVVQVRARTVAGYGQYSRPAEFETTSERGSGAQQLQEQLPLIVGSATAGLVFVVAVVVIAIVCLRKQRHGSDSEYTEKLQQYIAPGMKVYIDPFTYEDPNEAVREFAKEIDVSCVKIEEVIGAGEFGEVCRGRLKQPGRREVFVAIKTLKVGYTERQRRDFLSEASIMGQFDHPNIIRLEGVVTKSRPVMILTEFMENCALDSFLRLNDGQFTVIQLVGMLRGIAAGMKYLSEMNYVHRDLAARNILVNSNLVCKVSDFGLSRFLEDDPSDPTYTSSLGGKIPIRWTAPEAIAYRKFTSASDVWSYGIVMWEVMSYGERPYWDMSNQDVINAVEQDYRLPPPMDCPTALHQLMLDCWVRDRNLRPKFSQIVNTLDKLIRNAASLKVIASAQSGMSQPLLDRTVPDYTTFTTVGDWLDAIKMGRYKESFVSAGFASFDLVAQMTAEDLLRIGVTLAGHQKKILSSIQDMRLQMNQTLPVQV

CC(C)(C)c1cc(C=C(C#N)C#N)cc(Br)c1O  remaining activity (enzyme activity, inhibitor; 0.5 µM): 107%
Cc1nn(C)cc1-c1nc2c(N3CCN(Cc4ccc(Cl)cc4)CC3)c(Cl)cnc2[nH]1  remaining binding (binding, competition with immobilised ligand; 1 µM): 77%
COc1cc(Nc2ncc(F)c(Nc3ccc4c(n3)NC(=O)C(C)(C)O4)n2)cc(OC)c1OC  inhibition (binding; 10 µM): 0%
O=c1[nH]c2ccccc2n1C1CCN(Cc2ccc(-c3[nH]c4cc5ncnc5cc4nc3-c3ccccc3)cc2)CC1  remaining signal (cell-free assay; 0.5 µM): 104%
N#CC1(c2ccccn2)CCN(Cc2cc(C(=O)O)c(=O)n3ccccc23)CC1  remaining binding (cell-free assay, competition with immobilised ligand; 1 µM): 92%
Cn1cc(-c2cc(F)cc(N3CCn4c(cc5c4CCCC5)C3=O)c2CO)cc(Nc2ccc(N3CCN(C4COC4)CC3)cn2)c1=O  inhibition (enzyme activity, inhibitor; 0.1 µM): 7%
COc1ncccc1-c1cnn2ccc(N3CCN(C(=O)OC(C)C)CC3)nc12  remaining binding (binding, competition with immobilised ligand; 1 µM): 100%
Cn1cncc1[C@](O)(COc1ccc(C#N)cc1-c1ccc(OC(F)(F)F)cc1)c1ccc(C#N)cc1  remaining binding (cell-free assay, competition with immobilised ligand; 1 µM): 100%
Cn1cc(-c2cccc(N3CCc4c(sc5c4CC(C)(C)C5)C3=O)c2CO)cc(Nc2ccncn2)c1=O  inhibition (enzyme activity, inhibitor; 1 µM): 1%
